Test results taken from ChEMBL document CHEMBL4665666, “Discovery and characterization of trypanocidal cysteine protease inhibitors from the 'malaria box'” (Eur J Med Chem, 2019).

Assays:
[1] = test system: Trypanosoma brucei brucei; test: Trypanocidal activity against Trypanosoma brucei brucei Squib 427 assessed as reduction in parasite viability; assay type: functional, organism-based
[2] = molecular target: Rhodesain (Trypanosoma brucei rhodesiense) (UniProt Q95PM0); test: Inhibition of recombinant Trypanosoma brucei rhodesain expressed in Pichia pastoris at 5 uM using Z-FR-AMC as substrate preincubated for 10 mins followed by substrate addition and measured at 12 sec interval for 5 mins by fluorimetric analysis relative to control; conditions: time 15.0 min
Chain of Rhodesain (Trypanosoma brucei rhodesiense) (Q95PM0 1-450): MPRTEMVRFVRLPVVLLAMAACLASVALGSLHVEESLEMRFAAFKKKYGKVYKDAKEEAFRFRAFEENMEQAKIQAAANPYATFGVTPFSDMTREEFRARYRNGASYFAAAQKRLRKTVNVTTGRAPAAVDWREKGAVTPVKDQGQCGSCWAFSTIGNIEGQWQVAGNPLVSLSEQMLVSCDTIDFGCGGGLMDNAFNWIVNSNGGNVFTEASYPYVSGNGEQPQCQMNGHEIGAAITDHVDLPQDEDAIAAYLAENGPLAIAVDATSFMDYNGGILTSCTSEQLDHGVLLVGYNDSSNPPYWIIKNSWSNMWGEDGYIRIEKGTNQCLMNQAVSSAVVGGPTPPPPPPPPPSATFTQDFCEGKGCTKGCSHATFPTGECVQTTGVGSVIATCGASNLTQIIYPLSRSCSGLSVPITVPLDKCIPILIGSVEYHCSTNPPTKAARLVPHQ
Procedure, shortened: (§1)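 Recombinant rhodesain or cruzain (1 nM) in 0.1 M sodium acetate pH 5.5, 0.01% Triton X-100, 1 mM β-mercaptoethanol. Compound at a single concentration, either without or after 10 min enzyme pre-incubation. Inhibition is relative to DMSO, with E-64 as positive control. Done in duplicate (primary screen) or triplicate.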

[3] = molecular target: Cruzipain (Trypanosoma cruzi) (UniProt P25779); test: Inhibition of recombinant Trypanosoma cruzi cruzain at 10 uM using Z-FR-AMC as substrate and measured at 12 sec interval for 5 mins without preincubation by fluorimetric analysis relative to control
Chain of Cruzipain (Trypanosoma cruzi) (P25779 123-467 limits assumed): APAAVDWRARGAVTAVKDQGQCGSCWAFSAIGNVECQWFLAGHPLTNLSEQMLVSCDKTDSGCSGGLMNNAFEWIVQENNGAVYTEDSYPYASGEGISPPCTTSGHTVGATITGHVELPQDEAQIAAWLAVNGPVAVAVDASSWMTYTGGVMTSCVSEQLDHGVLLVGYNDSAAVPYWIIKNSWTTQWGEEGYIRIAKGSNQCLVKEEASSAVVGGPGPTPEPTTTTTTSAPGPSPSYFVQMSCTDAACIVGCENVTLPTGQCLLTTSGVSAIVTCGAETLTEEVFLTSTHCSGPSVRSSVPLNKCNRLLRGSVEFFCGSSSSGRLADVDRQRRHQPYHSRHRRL
Procedure, shortened: as §1, with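 “pre-incubation. Z-FR-AMC 2.5 µM, read at 340/440 nm every 12 s for 5 min.” for “pre-incubation.”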

[4] = molecular target: Rhodesain (Trypanosoma brucei rhodesiense) (UniProt Q95PM0); test: Inhibition of recombinant Trypanosoma brucei rhodesain expressed in Pichia pastoris at 10 uM using Z-FR-AMC as substrate preincubated for 10 mins followed by substrate addition and measured at 12 sec interval for 5 mins by fluorimetric analysis relative to control; conditions: time 15.0 min
Procedure, shortened: as §1, with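 “pre-incubation. Z-FR-AMC 2.5 µM, read at 340/440 nm every 12 s for 5 min.” for “pre-incubation.”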

[5] = molecular target: Cruzipain (Trypanosoma cruzi) (UniProt P25779); test: Inhibition of recombinant Trypanosoma cruzi cruzain at 5 uM using Z-FR-AMC as substrate and measured at 12 sec interval for 5 mins without preincubation by fluorimetric analysis relative to control; procedure, shortened: as §1
[6] = molecular target: Rhodesain (Trypanosoma brucei rhodesiense) (UniProt Q95PM0); test: Inhibition of recombinant Trypanosoma brucei rhodesain expressed in Pichia pastoris at 5 uM using Z-FR-AMC as substrate and measured at 12 sec interval for 5 mins without preincubation by fluorimetric analysis relative to control; procedure, shortened: as §1
[7] = molecular target: Cruzipain (Trypanosoma cruzi) (UniProt P25779); test: Inhibition of recombinant Trypanosoma cruzi cruzain at 20 uM using Z-FR-AMC as substrate and measured at 12 sec interval for 5 mins without preincubation by fluorimetric analysis relative to control
Procedure, shortened: as §1, with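 “pre-incubation. Z-FR-AMC 2.5 µM, read at 340/440 nm every 12 s for 5 min.” for “pre-incubation.”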

[8] = molecular target: Cruzipain (Trypanosoma cruzi) (UniProt P25779); test: Inhibition of recombinant Trypanosoma cruzi cruzain at 20 uM using Z-FR-AMC as substrate preincubated for 10 mins followed by substrate addition and measured at 12 sec interval for 5 mins by fluorimetric analysis relative to control; conditions: time 15.0 min
Procedure, shortened: as §1, with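 “pre-incubation. Z-FR-AMC 2.5 µM, read at 340/440 nm every 12 s for 5 min.” for “pre-incubation.”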

[9] = molecular target: Rhodesain (Trypanosoma brucei rhodesiense) (UniProt Q95PM0); test: Inhibition of recombinant Trypanosoma brucei rhodesain expressed in Pichia pastoris at 20 uM using Z-FR-AMC as substrate and measured at 12 sec interval for 5 mins without preincubation by fluorimetric analysis relative to control
Procedure, shortened: (§2)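 Run with no pre-incubation or with 10 min enzyme-compound pre-incubation. Fluorescence read at 340/440 nm. Concentration was set by solubility under assay conditions. Inhibition is against DMSO, with E-64 as positive control; triplicate.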

[10] = molecular target: Rhodesain (Trypanosoma brucei rhodesiense) (UniProt Q95PM0); test: Inhibition of recombinant Trypanosoma brucei rhodesain expressed in Pichia pastoris at 20 uM using Z-FR-AMC as substrate preincubated for 10 mins followed by substrate addition and measured at 12 sec interval for 5 mins by fluorimetric analysis relative to control; conditions: time 15.0 min; procedure, shortened: as §2
[11] = molecular target: Cruzipain (Trypanosoma cruzi) (UniProt P25779); test: Inhibition of recombinant Trypanosoma cruzi cruzain at 5 uM using Z-FR-AMC as substrate preincubated for 10 mins followed by substrate addition and measured at 12 sec interval for 5 mins by fluorimetric analysis relative to control; conditions: time 15.0 min; procedure, shortened: as §1
[12] = molecular target: Rhodesain (Trypanosoma brucei rhodesiense) (UniProt Q95PM0); test: Inhibition of recombinant Trypanosoma brucei rhodesain expressed in Pichia pastoris at 10 uM using Z-FR-AMC as substrate and measured at 12 sec interval for 5 mins without preincubation by fluorimetric analysis relative to control
Procedure, shortened: as §1, with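 “pre-incubation. Z-FR-AMC 2.5 µM, read at 340/440 nm every 12 s for 5 min.” for “pre-incubation.”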

[13] = molecular target: Cruzipain (Trypanosoma cruzi) (UniProt P25779); test: Inhibition of recombinant Trypanosoma cruzi cruzain at 10 uM using Z-FR-AMC as substrate preincubated for 10 mins followed by substrate addition and measured at 12 sec interval for 5 mins by fluorimetric analysis relative to control; conditions: time 15.0 min
Procedure, shortened: as §1, with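 “pre-incubation. Z-FR-AMC 2.5 µM, read at 340/440 nm every 12 s for 5 min.” for “pre-incubation.”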

Trypanosoma cruzi = test: Trypanocidal activity against Trypanosoma cruzi Tulahuen C4 assessed as reduction in parasite viability; assay type: functional, organism-based
[14] = molecular target: Cruzipain (Trypanosoma cruzi) (UniProt P25779); test: Inhibition of recombinant Trypanosoma cruzi cruzain at 10 uM preincubated for 10 mins in presence of 0.01% Triton X-100 relative to control
Procedure, shortened: (§3)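 To test detergent sensitivity, cruzain was pre-incubated 10 min at room temperature with compound with no Triton X-100, 0.01% or 0.1% Triton X-100. Cleavage of Z-FR-AMC was then followed at pH 5.5 in acetate buffer. Percent inhibition was compared across detergent levels.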

[15] = test system: Trypanosoma brucei rhodesiense; test: Trypanocidal activity against Trypanosoma brucei rhodesiense STI B900 assessed as reduction in parasite viability; assay type: functional, organism-based
[16] = molecular target: Cruzipain (Trypanosoma cruzi) (UniProt P25779); test: Inhibition of recombinant Trypanosoma cruzi cruzain at 10 uM preincubated for 10 mins in presence of 0.1% Triton X-100 relative to control; procedure, shortened: as §3
Cruzipain = Cruzipain (Trypanosoma cruzi, UniProt P25779); test: Inhibition of recombinant Trypanosoma cruzi cruzain using Z-FR-AMC as substrate and measured at 12 sec interval for 5 mins without preincubation by fluorimetric analysis
Chain of Cruzipain (P25779 whole entry): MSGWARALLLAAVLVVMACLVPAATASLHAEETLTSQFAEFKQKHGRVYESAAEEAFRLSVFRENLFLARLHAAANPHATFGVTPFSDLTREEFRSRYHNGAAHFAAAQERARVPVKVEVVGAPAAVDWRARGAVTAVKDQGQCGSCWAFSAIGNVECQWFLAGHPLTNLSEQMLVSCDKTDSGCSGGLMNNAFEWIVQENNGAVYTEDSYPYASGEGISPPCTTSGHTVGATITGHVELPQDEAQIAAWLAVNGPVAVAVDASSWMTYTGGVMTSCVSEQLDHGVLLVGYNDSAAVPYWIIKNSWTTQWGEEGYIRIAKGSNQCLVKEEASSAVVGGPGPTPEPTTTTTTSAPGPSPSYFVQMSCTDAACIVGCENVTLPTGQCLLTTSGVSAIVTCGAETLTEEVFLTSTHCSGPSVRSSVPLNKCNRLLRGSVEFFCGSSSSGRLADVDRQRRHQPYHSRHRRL
Procedure, shortened: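 Cruzain (recombinant, 1 nM) in 0.1 M sodium acetate pH 5.5 with 0.01% Triton X-100 and 1 mM β-mercaptoethanol; Z-FR-AMC 2.5 µM, read at 340/440 nm every 12 s for 5 min, with or without 10 min enzyme–compound pre-incubation. […] For mechanism and Ki, 0.3–20.0 µM substrate and five inhibitor levels were used, with Lineweaver-Burk plots.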

[17] = molecular target: Cruzipain (Trypanosoma cruzi) (UniProt P25779); test: Inhibition of recombinant Trypanosoma cruzi cruzain at 10 uM preincubated with BSA for 5 mins followed by incubation with enzyme for 5 mins followed by substrate addition relative to control; conditions: time 10.0 min
Procedure, shortened: (§4)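 For BSA sensitivity, compound was held 5 min with BSA (2 mg/mL in 0.001% Triton X-100), then 5 min with 1 nM cruzain, before substrate was added and activity monitored. Parallel runs omitted BSA under otherwise identical conditions.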

[18] = molecular target: Cruzipain (Trypanosoma cruzi) (UniProt P25779); test: Inhibition of recombinant Trypanosoma cruzi cruzain at 10 uM preincubated with enzyme for 5 mins followed by substrate addition in absence of BSA relative to control; procedure, shortened: as §4
[19] = molecular target: Cruzipain (Trypanosoma cruzi) (UniProt P25779); test: Inhibition of recombinant Trypanosoma cruzi cruzain at 10 uM preincubated for 10 mins in absence of Triton X-100 relative to control; procedure, shortened: as §3
[20] = molecular target: Rhodesain (Trypanosoma brucei rhodesiense) (UniProt Q95PM0); test: Inhibition of recombinant Trypanosoma brucei rhodesain expressed in Pichia pastoris at 2.5 uM using Z-FR-AMC as substrate and measured at 12 sec interval for 5 mins without preincubation by fluorimetric analysis relative to control; procedure, shortened: as §2
[21] = molecular target: Cruzipain (Trypanosoma cruzi) (UniProt P25779); test: Inhibition of recombinant Trypanosoma cruzi cruzain at 2.5 uM using Z-FR-AMC as substrate preincubated for 10 mins followed by substrate addition and measured at 12 sec interval for 5 mins by fluorimetric analysis relative to control; conditions: time 15.0 min
Procedure, shortened: as §1, with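 “pre-incubation. Z-FR-AMC 2.5 µM, read at 340/440 nm every 12 s for 5 min.” for “pre-incubation.”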

[22] = molecular target: Cruzipain (Trypanosoma cruzi) (UniProt P25779); test: Inhibition of recombinant Trypanosoma cruzi cruzain at 2.5 uM using Z-FR-AMC as substrate and measured at 12 sec interval for 5 mins without preincubation by fluorimetric analysis relative to control
Procedure, shortened: as §1, with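 “pre-incubation. Z-FR-AMC 2.5 µM, read at 340/440 nm every 12 s for 5 min.” for “pre-incubation.”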

[23] = molecular target: Rhodesain (Trypanosoma brucei rhodesiense) (UniProt Q95PM0); test: Inhibition of recombinant Trypanosoma brucei rhodesain expressed in Pichia pastoris at 2.5 uM using Z-FR-AMC as substrate preincubated for 10 mins followed by substrate addition and measured at 12 sec interval for 5 mins by fluorimetric analysis relative to control; conditions: time 15.0 min; procedure, shortened: as §2

Structure (SMILES): CCOc1ccc(/C=C/c2nc(=O)c3ccccc3o2)cc1
- IC50 [1]: 32 µM
- inhibition [2]: 67%
- inhibition [3]: 10%
- inhibition [4]: 0%
- inhibition [5]: 30.1%
- inhibition [6]: 32.7%
- inhibition [7]: 15%
- inhibition [8]: 10%
- inhibition [9]: 14%
- inhibition [10]: 0%
- inhibition [11]: 88.6%
- inhibition [12]: 8%
- inhibition [13]: 3%

Structure (SMILES): CCOc1cccc(C(=O)Nc2ccc(-c3nc4ccccc4[nH]3)cc2)c1
- IC50 [1]: 32 µM
- inhibition [2]: 75.6%
- IC50 (Trypanosoma cruzi): 32 µM
- inhibition [3]: 89%
- inhibition [14]: 100%
- inhibition [4]: 100%
- inhibition [5]: 88.1%
- inhibition [6]: 53.7%
- IC50 [15]: 32 µM
- inhibition [16]: 34.6%
- IC50 (Cruzipain): 2.6 µM
- inhibition [11]: 72.7%
- inhibition [17]: 16%
- inhibition [18]: 97.9%
- inhibition [12]: 46%
- inhibition [13]: 100%
- inhibition [19]: 100%

Structure (SMILES): Cc1ccc(C(=O)c2oc3ccc4c(C)cc(=O)oc4c3c2C)cc1
- IC50 [1]: 32 µM
- inhibition [2]: 77.1%
- IC50 (Trypanosoma cruzi): 32 µM
- inhibition [20]: 8%
- inhibition [5]: 53.6%
- inhibition [21]: 11%
- inhibition [6]: 60.4%
- IC50 [15]: 32 µM
- inhibition [22]: 3%
- inhibition [11]: 69%
- inhibition [23]: 12%
